According to ChEMBL document CHEMBL4024804 (J Med Chem, 2018):
Active and inactive are the calls of the source. The calls are words filed in the database; no cut-off is given here.

What was measured:
PC-3 [1] = assay: Cytotoxicity against human PC3 cells after 72 hrs by MTS assay; assay type: functional, cell-based; settings: PC-3, 72 h
Method in brief: (§1)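 Cells treated 72 h at 10 concentrations, 0.03 nM–1 μM, n = 4. MTS read at 490 nm; IC50 by nonlinear regression. RI = resistant IC50 / parental IC50.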

[2] = Cytotoxicity against human DU145-TxR cells after 72 hrs by MTS assay; assay type: functional, cell-based; method in brief: as §1
PC3-TxR [3] = assay: Antitumor activity against human PC3-TxR cells xenografted in nude mouse assessed as decrease in tumor volume at 15 mg/kg, ip administered every other day for 3 weeks; assay type: functional, organism-based
Method in brief: (§2)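 Paclitaxel-resistant PC-3/TxR, kept drug-free at least 1 week beforehand, implanted subcutaneously (2.5 × 10^6 cells with Matrigel) in nude mice. Randomized at ~100 mm3 (n = 7). Dosing ip every other day in 2:1 PEG300/PBS. Volume by caliper (a × b2 × 0.5) three times weekly, tumors weighed at end. One-way ANOVA with Dunnett's test versus vehicle.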

PC3-TxR [4] = assay: Antitumor activity against human PC3-TxR cells xenografted in nude mouse assessed as decrease in tumor weight at 15 mg/kg, ip administered every other day for 3 weeks; assay type: functional, organism-based; method in brief: as §2
A-375 [5] = assay: Induction of apoptosis in human A375 cells xenografted in nude mouse assessed as increase in cleaved caspase-3 levels at 15 mg/kg, ip administered every other day for 2 weeks by immunohistochemical analysis; assay type: functional, organism-based
Method in brief: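 Formalin-fixed, paraffin-embedded A375 xenograft tumors from mice dosed ip every other day (2:1 PEG300/PBS). Serial sections immunostained with rabbit anti-cleaved caspase 3 antibody by the ABC-DAB method.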

Mus musculus = assay: Toxicity in nude mouse xenografted with human PC3-TxR cells assessed as decrease in body weight at 15 mg/kg, ip administered every other day for 2 weeks; assay type: organism-based; settings: in vivo, 336 h
[6] = Cytotoxicity against human PC3-TxR cells after 72 hrs by MTS assay; assay type: functional, cell-based; method in brief: as §1
PC-3 [7] = assay: Antitumor activity against human PC3 cells xenografted in nude mouse assessed as decrease in tumor volume at 15 mg/kg, ip administered every other day for 3 weeks; assay type: functional, organism-based
Method in brief: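 PC-3 cells (2.5 × 10^6) with Matrigel injected subcutaneously in dorsal flank of nude mice. At ~100 mm3, randomized (n = 8). Dosing ip every other day in 2:1 PEG300/PBS; vehicle PEG300/PBS 1:1. Caliper volume a × b2 × 0.5 three times weekly.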

A-375 [8] = assay: Antitumor activity against human A375 cells xenografted in nude mouse assessed as tumor growth inhibition at 15 mg/kg, ip administered every other day for 2 weeks relative to control; assay type: functional; settings: A-375, ip, 336 h, read-out: TGI
Method in brief: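 Nude mice 6–8 weeks old; 2 × 10^6 A375 cells in FBS-free medium with Matrigel injected sc into dorsal flank. At about 100 mm3 mice were randomized, n = 8. Drug in 2:1 PEG300/PBS given ip every other day. Volume measured by caliper three times weekly (a × b2 × 0.5).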

M14 = assay: Cytotoxicity against human M14 cells after 72 hrs by MTS assay; assay type: functional, cell-based; settings: M14, 72 h
Method in brief: (§3)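 Melanoma cells grown in DMEM with 10% FBS and seeded at 1800–3500 cells per well, then incubated overnight. Cells treated for 72 h with 10 concentrations from 0.03 nM to 1 μM, with DMSO vehicle, in four replicates. MTS added for at least 1 h at 37 °C and absorbance read at 490 nm. IC50 obtained by nonlinear regression.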

[9] = Acute toxicity in nude mouse administered as qd for 5 days; settings: in vivo
Method in brief: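 Nude mice, 6–8 weeks old; compound formulated in PEG300 and given as five continuous daily administrations, then monitored for acute toxicity. A single-dose acute MTD was estimated first.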

A-375 [10] = assay: Cytotoxicity against human A375 cells after 72 hrs by MTS assay; assay type: functional, cell-based; settings: A-375, 72 h; method in brief: as §3
A-375 [11] = assay: Induction of morphological changes in human A375 cells xenografted in nude mouse assessed as less microvessel density at 15 mg/kg, ip administered every other day for 2 weeks by immunohistochemical analysis; assay type: functional, organism-based
Liver = assay: Half life in human liver microsomes by UPLC-MS analysis; assay type: ADME, microsome
Method in brief: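 Compound at 10 mM in DMSO diluted into human liver microsomes (0.6381 mg/mL protein) in 0.1 M potassium phosphate pH 7.4 with EDTA. NADPH regenerating system added, incubated at 37 °C for 0–4 h in triplicate. Quenched with cold acetonitrile containing warfarin as internal standard, analysed by UPLC–MS SIR. ke from log-linear regression; t1/2 = ln 2/ke.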

A-375 [12] = assay: Antitumor activity against human A375 cells xenografted in nude mouse assessed as decrease in tumor weight at 30 mg/kg, ip administered every other day for 2 weeks; assay type: functional, organism-based; settings: 15 mg/kg, in the assay text read “at 15 mg/kg” for “at 30 mg/kg”
Method in brief: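 Nude mice (6–8 weeks) injected subcutaneously in dorsal flank with 2 × 10^6 A375 cells in Matrigel. At ~100 mm3, randomized (n = 8). Compound given ip every other day in 2:1 PEG300/PBS; vehicle equal parts PEG300/PBS. Tumors weighed at sacrifice; mean ± SEM, ANOVA with Dunnett's test versus vehicle.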

Tubulin (Sus scrofa) = assay: Inhibition of tubulin (porcine brain) polymerization measured every min for 50 mins
RPMI-7951 [13] = assay: Cytotoxicity against human RPMI7951 cells after 72 hrs by MTS assay; assay type: functional, cell-based; settings: RPMI-7951, 72 h; method in brief: as §3
A-375 [14] = assay: Antimigratory activity in human A375 cells assessed as wound closure at 25 nM after 22 hrs (reference value: 60.7 +/- […]); assay type: functional
RPMI-7951 [15] = assay: Antimigratory activity in human RPMI7951 cells at 5 nM after 18 hrs by wound healing assay; assay type: functional, cell-based
A-375 [16] = assay: Antimigratory activity in human A375 cells assessed as wound closure at 5 nM after 22 hrs (reference value: 60.7 +/- […]); assay type: functional
RPMI-7951 [17] = assay: Antimigratory activity in human RPMI7951 cells assessed as wound closure at 25 nM after 18 hrs (reference value: 71.8 +/- 1.8%); assay type: functional
Homo sapiens [18] = species: Homo sapiens; assay: Inhibition of tubulin polymerization in human WM164 cells assessed as fragmentation of microtubules at 100 nM after 18 hrs using DAPI by immunofluorescence-based confocal microscopic method; assay type: cell-based
Method in brief: (§4)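 WM164 cells on glass coverslips (125 000 cells/well), incubated overnight, treated 18 h with 100 nM compound or DMSO vehicle. Stained with anti-α-tubulin and Alexa Fluor 647 anti-mouse IgG, mounted in DAPI-containing medium, and imaged by confocal microscopy.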

[19] = Resistance index, ratio of IC50 for human PC3-TxR cells to IC50 for human PC3 cells; assay type: functional
Method in brief: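 Cells were treated 72 h with 10 concentrations from 0.03 nM to 1 μM, four replicates, A490 read. IC50 by nonlinear regression. RI = IC50 resistant / IC50 parental.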

DU-145 = assay: Cytotoxicity against human DU145 cells after 72 hrs by MTS assay; assay type: functional, cell-based; settings: DU-145, 72 h; method in brief: as §1
Homo sapiens [20] = species: Homo sapiens; assay: Inhibition of tubulin polymerization in human WM164 cells assessed as increase in cytoplasmic soluble tubulin levels at 100 nM after 18 hrs using DAPI by immunofluorescence-based confocal microscopic method; assay type: cell-based; method in brief: as §4
[21] = Resistance index, ratio of IC50 for human DU145-TxR cells to IC50 for human DU145 cells; assay type: functional; method in brief: as §1
Homo sapiens [22] = species: Homo sapiens; assay: Inhibition of tubulin polymerization in human WM164 cells assessed as decrease in polymeric tubulin filaments at 100 nM after 18 hrs using DAPI by immunofluorescence-based confocal microscopic method; assay type: cell-based; method in brief: as §4

## CC(=O)O[C@H]1C(=O)[C@@]2(C)[C@H]([C@H](OC(=O)c3ccccc3)[C@]3(O)C[C@H](OC(=O)[C@H](O)[C@@H](NC(=O)c4ccccc4)c4ccccc4)C(C)=C1C3(C)C)[C@]1(OC(C)=O)CO[C@@H]1C[C@@H]2O [PACLITAXEL]
PC-3 [1]
  IC50: 3.7 nM
[2]
  IC50: > 1000 nM
PC3-TxR [3]
  Activity: inactive
PC3-TxR [4]
  Activity: inactive
A-375 [5]
  Activity: Active
Mus musculus
  Activity: Toxic
[6]
  IC50: 111 nM
PC-3 [7]
  Activity: Active
A-375 [8]
  inhibition in vivo at 15 mg/kg: 76.5%

## COc1ccc2c(c1)CCCN2c1nc(Cl)nc2ccoc12
M14
  IC50: 3.3 nM
[9]
  MTD at 120 h: 30 mg/kg
A-375 [10]
  IC50: 3.2 nM
A-375 [11]
  Activity: Active
Liver
  t1/2: 19.2 min
A-375 [12]
  Activity: Active
A-375 [5]
  Activity: Active
Tubulin (Sus scrofa)
  inhibition: Dose-dependent effect
A-375 [8]
  inhibition in vivo at 15 mg/kg: 66.5%
RPMI-7951 [13]
  IC50: 5.1 nM

## COc1cc2c(c(OC)c1OC)-c1ccc(OC)c(=O)cc1[C@@H](NC(C)=O)CC2 [COLCHICINE]
A-375 [14]
  Activity: 20.7%
RPMI-7951 [15]
  Activity: inactive
A-375 [16]
  Activity: 46%
RPMI-7951 [17]
  Activity: 42.8%

## CC(=O)O[C@@]12CO[C@@H]1C[C@H](O)[C@@]1(C)C(=O)[C@H](O)C3=C(C)[C@@H](OC(=O)[C@H](O)[C@@H](NC(=O)OC(C)(C)C)c4ccccc4)C[C@@](O)([C@@H](OC(=O)c4ccccc4)[C@H]21)C3(C)C [DOCETAXEL ANHYDROUS]
Homo sapiens [18]
  inhibition: inactive
PC-3 [1]
  IC50: 0.5 nM
[19]
  Ratio IC50: 55.8
[2]
  IC50: 352 nM
[6]
  IC50: 27.9 nM
DU-145
  IC50: 0.1 nM
Homo sapiens [20]
  inhibition: inactive
[21]
  Ratio IC50: >3523
Homo sapiens [22]
  inhibition: inactive

## COc1ccc2c(c1)OCCN2c1nc(Cl)nc2ncccc12
M14
  IC50: 269 nM
A-375 [10]
  IC50: 223 nM
RPMI-7951 [13]
  IC50: 404 nM

## COc1ccc2c(c1)CCCN2c1nc(Cl)nc2c1cnn2C
M14
  IC50: > 1000 nM
A-375 [10]
  IC50: > 1000 nM
RPMI-7951 [13]
  IC50: > 1000 nM

## COc1ccc2c(c1)C(=O)CCN2c1nc(Cl)nc2ncccc12
M14
  IC50: > 1000 nM
A-375 [10]
  IC50: > 1000 nM
RPMI-7951 [13]
  IC50: > 1000 nM

## COc1ccc2c(c1)CCCN2c1nc(C)nc2onc(C)c12
M14
  IC50: 18.8 nM
A-375 [10]
  IC50: 16.1 nM
Liver
  t1/2: 51.6 min
RPMI-7951 [13]
  IC50: 17.6 nM

## COc1ccc2c(c1)CCCN2c1nc(Cl)nc2c(C)csc12
M14
  IC50: 52.6 nM
A-375 [10]
  IC50: 49 nM
RPMI-7951 [13]
  IC50: 91.3 nM
